Data published in ChEMBL document CHEMBL5143722, “Antimicrobial Peptides against Multidrug-Resistant Pseudomonas aeruginosa Biofilm from Cystic Fibrosis Patients” (J Med Chem, 2022).
Activity calls are given as the source filed them. No cut-off for these calls is given here.

Columns and labels:
Pseudomonas aeruginosa [1] = assay: Antibiofilm activity against Pseudomonas aeruginosa clinical isolate 24 assessed as inhibition of biofilm formation at sub-inhibitory concentration incubated for 24 hrs by crystal violet staining based microtiter plate method; type: functional, organism-based
Method in brief: (§1)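 Washed overnight cultures in BM2 medium at 1 × 10^6 CFU/mL with 2-fold serial peptide dilutions in a U-bottom 96-well plate. Incubated 24 h at 37 °C without agitation. Unattached cells washed off, then 0.1% crystal violet stain read at 590 nm. No-bacteria blanks. Biomass expressed as % of untreated biofilm. At least three biological repeats.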

Pseudomonas aeruginosa [2] = assay: Antibiofilm activity against Pseudomonas aeruginosa clinical isolate 25 assessed as inhibition of biofilm formation at sub-inhibitory concentration incubated for 24 hrs by crystal violet staining based microtiter plate method; type: functional, organism-based; method in brief: as §1
Pseudomonas aeruginosa [3] = assay: Antibiofilm activity against Pseudomonas aeruginosa clinical isolate 46 assessed as inhibition of biofilm formation at sub-inhibitory concentration incubated for 24 hrs by crystal violet staining based microtiter plate method; type: functional, organism-based; method in brief: as §1
Pseudomonas aeruginosa [4] = assay: Antibiofilm activity against Pseudomonas aeruginosa clinical isolate 53 assessed as inhibition of biofilm formation at sub-inhibitory concentration incubated for 24 hrs by crystal violet staining based microtiter plate method; type: functional, organism-based; method in brief: as §1
Pseudomonas aeruginosa [5] = assay: Antibiofilm activity against Pseudomonas aeruginosa clinical isolate 71 assessed as inhibition of biofilm formation at sub-inhibitory concentration incubated for 24 hrs by crystal violet staining based microtiter plate method; type: functional, organism-based; method in brief: as §1
Pseudomonas aeruginosa [6] = assay: Antibiofilm activity against Pseudomonas aeruginosa clinical isolate 72 assessed as inhibition of biofilm formation at sub-inhibitory concentration incubated for 24 hrs by crystal violet staining based microtiter plate method; type: functional, organism-based; method in brief: as §1
Pseudomonas aeruginosa [7] = assay: Antibiofilm activity against Pseudomonas aeruginosa clinical isolate 99 assessed as inhibition of biofilm formation at sub-inhibitory concentration incubated for 24 hrs by crystal violet staining based microtiter plate method; type: functional, organism-based; method in brief: as §1
Pseudomonas aeruginosa [8] = assay: Antibiofilm activity against Pseudomonas aeruginosa clinical isolate 629 assessed as inhibition of biofilm formation at sub-inhibitory concentration incubated for 24 hrs by crystal violet staining based microtiter plate method; type: functional, organism-based; method in brief: as §1
Pseudomonas aeruginosa [9] = assay: Induction of biofilm degradation of Pseudomonas aeruginosa clinical isolate 24 incubated for 1 hr by crystal violet staining analysis relative to control; type: functional; conditions: dose 50.0 µM
Method in brief: (§2)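 Bacteria at 1 × 10^6 CFU/mL in BM2 grown static at 37 °C for 24 h to form biofilm. Wells rinsed of unattached cells, then exposed for 1 h to serial peptide dilutions (1.56–50 μM). Washed, stained with 0.1% crystal violet, A590 read. Biomass given as % of untreated biofilm; no-bacteria wells as blanks. At least three biological repeats.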

Pseudomonas aeruginosa [10] = assay: Induction of biofilm degradation of Pseudomonas aeruginosa clinical isolate 25 at 50 uM incubated for 1 hr by crystal violet staining analysis relative to control; type: functional; method in brief: as §2
Pseudomonas aeruginosa [11] = assay: Induction of biofilm degradation of Pseudomonas aeruginosa clinical isolate 29 at 50 uM incubated for 1 hr by crystal violet staining analysis relative to control; type: functional; method in brief: as §2
Pseudomonas aeruginosa [12] = assay: Induction of biofilm degradation of Pseudomonas aeruginosa clinical isolate 40 at 50 uM incubated for 1 hr by crystal violet staining analysis relative to control; type: functional; method in brief: as §2
Pseudomonas aeruginosa [13] = assay: Induction of biofilm degradation of Pseudomonas aeruginosa clinical isolate 46 at 50 uM incubated for 1 hr by crystal violet staining analysis relative to control; type: functional; method in brief: as §2
Pseudomonas aeruginosa [14] = assay: Induction of biofilm degradation of Pseudomonas aeruginosa clinical isolate 52 at 50 uM incubated for 1 hr by crystal violet staining analysis relative to control; type: functional; method in brief: as §2
Pseudomonas aeruginosa [15] = assay: Induction of biofilm degradation of Pseudomonas aeruginosa clinical isolate 53 at 50 uM incubated for 1 hr by crystal violet staining analysis relative to control; type: functional; method in brief: as §2
Pseudomonas aeruginosa [16] = assay: Induction of biofilm degradation of Pseudomonas aeruginosa clinical isolate 71 at 50 uM incubated for 1 hr by crystal violet staining analysis relative to control; type: functional; method in brief: as §2
Pseudomonas aeruginosa [17] = assay: Induction of biofilm degradation of Pseudomonas aeruginosa clinical isolate 72 at 50 uM incubated for 1 hr by crystal violet staining analysis relative to control; type: functional; method in brief: as §2
Pseudomonas aeruginosa [18] = assay: Induction of biofilm degradation of Pseudomonas aeruginosa clinical isolate 82 at 50 uM incubated for 1 hr by crystal violet staining analysis relative to control; type: functional; method in brief: as §2
Pseudomonas aeruginosa [19] = assay: Induction of biofilm degradation of Pseudomonas aeruginosa clinical isolate 99 at 50 uM incubated for 1 hr by crystal violet staining analysis relative to control; type: functional; method in brief: as §2
Pseudomonas aeruginosa [20] = assay: Induction of biofilm degradation of Pseudomonas aeruginosa clinical isolate 172 at 50 uM incubated for 1 hr by crystal violet staining analysis relative to control; type: functional; method in brief: as §2
Pseudomonas aeruginosa [21] = assay: Induction of biofilm degradation of Pseudomonas aeruginosa clinical isolate 238 at 50 uM incubated for 1 hr by crystal violet staining analysis relative to control; type: functional; method in brief: as §2
Pseudomonas aeruginosa [22] = assay: Induction of biofilm degradation of Pseudomonas aeruginosa clinical isolate 251 at 50 uM incubated for 1 hr by crystal violet staining analysis; type: functional; method in brief: as §2
Pseudomonas aeruginosa [23] = assay: Induction of biofilm degradation of Pseudomonas aeruginosa clinical isolate 629 at 50 uM incubated for 1 hr by crystal violet staining analysis relative to control; type: functional; method in brief: as §2
Pseudomonas aeruginosa [24] = assay: Induction of biofilm degradation of Pseudomonas aeruginosa clinical isolate 995 at 50 uM incubated for 1 hr by crystal violet staining analysis relative to control; type: functional; method in brief: as §2
Pseudomonas aeruginosa [25] = assay: Induction of biofilm degradation of Pseudomonas aeruginosa PAO1 at 50 uM incubated for 1 hr by crystal violet staining analysis relative to control; type: functional; method in brief: as §2
Pseudomonas aeruginosa [26] = assay: Induction of biofilm degradation of Pseudomonas aeruginosa clinical isolate 24 at sub MIC concentration incubated for 1 hr by crystal violet staining analysis; type: functional; method in brief: as §2
Pseudomonas aeruginosa [27] = assay: Induction of biofilm degradation of Pseudomonas aeruginosa clinical isolate 40 at sub MIC concentration incubated for 1 hr by crystal violet staining analysis; type: functional; method in brief: as §2
Pseudomonas aeruginosa [28] = assay: Induction of biofilm degradation of Pseudomonas aeruginosa clinical isolate 53 at sub MIC concentration incubated for 1 hr by crystal violet staining analysis; type: functional; method in brief: as §2
Pseudomonas aeruginosa [29] = assay: Induction of biofilm degradation of Pseudomonas aeruginosa clinical isolate 59 at <12.5 uM incubated for 1 hr by crystal violet staining analysis; type: functional; method in brief: as §2
Pseudomonas aeruginosa [30] = assay: Inhibition of biofilm formation of Pseudomonas aeruginosa clinical isolate 24 derived from cystic fibrosis patient sputum at 0.78 to 25 uM by crystal violet based staining analysis; type: functional, organism-based; conditions: dose 0.78-25 µM
Method in brief: (§3)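 CF patient sputum diluted 10-fold with BM2, bacteria added with serial peptide dilutions starting from the highest MIC per isolate. Inoculum suspension 1 × 10^6 CFU/mL. Incubated 24 h at 37 °C without agitation. Unattached cells washed away, then 0.1% crystal violet staining and A590. Biomass given as % of untreated, with no-bacteria blanks.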

Pseudomonas aeruginosa [31] = assay: Inhibition of biofilm formation of Pseudomonas aeruginosa clinical isolate 24 derived from cystic fibrosis patient sputum at 0.09 to 3.12 uM by crystal violet based staining analysis; type: functional, organism-based; conditions: dose 0.09-3.12 µM; method in brief: as §3
Pseudomonas aeruginosa [32] = assay: Inhibition of biofilm formation of Pseudomonas aeruginosa clinical isolate 82 derived from cystic fibrosis patient sputum at 0.09 to 3.12 uM by crystal violet based staining analysis; type: functional, organism-based; conditions: dose 0.09-3.12 µM; method in brief: as §3
Pseudomonas aeruginosa [33] = assay: Inhibition of biofilm formation of Pseudomonas aeruginosa PAO1 in patient derived CF-sputum at 0.09 to 3.12 uM by crystal violet based staining analysis; type: functional, organism-based; conditions: dose 0.09-3.12 µM; method in brief: as §3
[34] = tested on: Pseudomonas aeruginosa PAO1; assay: Induction of biofilm degradation of Pseudomonas aeruginosa PAO1 in cystic fibrosis patient sputum at 10 uM incubated for 48 hr by resazurin staining based confocal microscopy analysis

Row | Structure (SMILES) | inhibition (Pseudomonas aeruginosa [1]) | inhibition (Pseudomonas aeruginosa [2]) | inhibition (Pseudomonas aeruginosa [3]) | inhibition (Pseudomonas aeruginosa [4]) | inhibition (Pseudomonas aeruginosa [5]) | inhibition (Pseudomonas aeruginosa [6]) | inhibition (Pseudomonas aeruginosa [7]) | inhibition (Pseudomonas aeruginosa [8]) | Activity (Pseudomonas aeruginosa [9]) [%] | Activity (Pseudomonas aeruginosa [10]) [%] | Activity (Pseudomonas aeruginosa [11]) [%] | Activity (Pseudomonas aeruginosa [12]) [%] | Activity (Pseudomonas aeruginosa [13]) [%] | Activity (Pseudomonas aeruginosa [14]) [%] | Activity (Pseudomonas aeruginosa [15]) [%] | Activity (Pseudomonas aeruginosa [16]) [%] | Activity (Pseudomonas aeruginosa [17]) [%] | Activity (Pseudomonas aeruginosa [18]) [%] | Activity (Pseudomonas aeruginosa [19]) [%] | Activity (Pseudomonas aeruginosa [20]) [%] | also measured
1 | CC(C)C[C@H](NC(=O)[C@H](CC(C)C)NC(=O)[C@H](CCCCN)NC(=O)[C@H](CC(C)C)NC(=O)[C@H](CC(C)C)NC(=O)[C@H](CCCCN)NC(=O)[C@H](CCCCN)NC(=O)[C@H](CC(C)C)NC(=O)[C@H](CC(C)C)NC(=O)[C@H](CCCCN)NC(=O)[C@H](CCCCN)NC(=O)[C@H](CC(C)C)NC(=O)[C@H](CC(C)C)NC(=O)[C@H](CCCCN)NC(=O)[C@@H](N)CC(C)C)C(N)=O | Active | Active | Active | Active | Active | Active | Active | Active | 60 | 60 | 60 | 60 | 60 | 60 | 60 | 60 | 60 | 60 | 60 | 60 | Activity (Pseudomonas aeruginosa [21]): 60%; Activity (Pseudomonas aeruginosa [22]): 60%; Activity (Pseudomonas aeruginosa [23]): 60%; Activity (Pseudomonas aeruginosa [24]): 60%; Activity (Pseudomonas aeruginosa [25]): 60%; Activity (Pseudomonas aeruginosa [26]): Active; Activity (Pseudomonas aeruginosa [27]): Active; Activity (Pseudomonas aeruginosa [28]): Active; Activity (Pseudomonas aeruginosa [29]): Active; inhibition (Pseudomonas aeruginosa [30]): Active; inhibition (Pseudomonas aeruginosa [31]): Active; inhibition (Pseudomonas aeruginosa [32]): Active; inhibition (Pseudomonas aeruginosa [33]): Active; Activity [34]: Active
2 | CC[C@H](C)[C@H](NC(=O)[C@H](CCCCN)NC(=O)[C@H](CCC(=O)O)NC(=O)[C@H](CCCCN)NC(=O)[C@H](CO)NC(=O)[C@H](CCCCN)NC(=O)[C@H](CCCNC(=N)N)NC(=O)[C@H](Cc1ccccc1)NC(=O)[C@H](Cc1ccccc1)NC(=O)[C@H](CC(=O)O)NC(=O)CNC(=O)[C@H](CC(C)C)NC(=O)[C@@H](N)CC(C)C)C(=O)NCC(=O)N[C@@H](CCCCN)C(=O)N[C@@H](CCC(=O)O)C(=O)N[C@@H](Cc1ccccc1)C(=O)N[C@@H](CCCCN)C(=O)N[C@@H](CCCNC(=N)N)C(=O)N[C@H](C(=O)N[C@H](C(=O)N[C@@H](CCC(N)=O)C(=O)N[C@@H](CCCNC(=N)N)C(=O)N[C@H](C(=O)N[C@@H](CCCCN)C(=O)N[C@@H](CC(=O)O)C(=O)N[C@@H](Cc1ccccc1)C(=O)N[C@@H](CC(C)C)C(=O)N[C@@H](CCCNC(=N)N)C(=O)N[C@@H](CC(N)=O)C(=O)N[C@@H](CC(C)C)C(=O)N[C@H](C(=O)N1CCC[C@H]1C(=O)N[C@@H](CCCNC(=N)N)C(=O)N[C@H](C(=O)N[C@@H](CCC(=O)O)C(=O)N[C@@H](CO)C(N)=O)[C@@H](C)O)C(C)C)[C@@H](C)CC)C(C)C)[C@@H](C)CC | Active | Active | Active | Active | Active | Active | Active | Active | 60 | 60 | 60 | 60 | 60 | 60 | 60 | 60 | 60 | 60 | 60 | 60 | Activity (Pseudomonas aeruginosa [21]): 60%; Activity (Pseudomonas aeruginosa [22]): 60%; Activity (Pseudomonas aeruginosa [23]): 60%; Activity (Pseudomonas aeruginosa [24]): 60%; Activity (Pseudomonas aeruginosa [25]): 60%; Activity (Pseudomonas aeruginosa [26]): Active; Activity (Pseudomonas aeruginosa [27]): Active; Activity (Pseudomonas aeruginosa [28]): Active; Activity (Pseudomonas aeruginosa [29]): Active; inhibition (Pseudomonas aeruginosa [30]): Active; inhibition (Pseudomonas aeruginosa [31]): Active; inhibition (Pseudomonas aeruginosa [32]): Active; inhibition (Pseudomonas aeruginosa [33]): Active
3 | CC(C)C[C@H](NC(=O)[C@H](CC(C)C)NC(=O)[C@H](CC(C)C)NC(=O)[C@H](CC(C)C)NC(=O)[C@H](CC(C)C)NC(=O)[C@H](CC(C)C)NC(=O)[C@H](CC(C)C)NC(=O)[C@H](CC(C)C)NC(=O)[C@H](CC(C)C)NC(=O)[C@H](CCCCN)NC(=O)[C@H](CCCCN)NC(=O)[C@@H](N)CCCCN)C(=O)N[C@@H](CCCCN)C(=O)N[C@@H](CCCCN)C(=O)N[C@@H](CCCCN)C(N)=O | Active | Active | Active | Active | Active | Active | Active | Active | 60 | 60 | 60 | 60 | 60 | 60 | 60 | 60 | 60 | 60 | 60 | 60 | Activity (Pseudomonas aeruginosa [21]): 60%; Activity (Pseudomonas aeruginosa [22]): 60%; Activity (Pseudomonas aeruginosa [23]): 60%; Activity (Pseudomonas aeruginosa [24]): 60%; Activity (Pseudomonas aeruginosa [25]): 60%; Activity (Pseudomonas aeruginosa [26]): Active; Activity (Pseudomonas aeruginosa [27]): Active; Activity (Pseudomonas aeruginosa [28]): Active; Activity (Pseudomonas aeruginosa [29]): Active; inhibition (Pseudomonas aeruginosa [30]): Active; inhibition (Pseudomonas aeruginosa [31]): Active; inhibition (Pseudomonas aeruginosa [32]): Active; inhibition (Pseudomonas aeruginosa [33]): Active; Activity [34]: Active
